The record followed here is publication PMC11986672 (RSC Medicinal Chemistry, 2025).

Where two headings read alike, the source gives them in different places. Some results are limits rather than exact numbers.

For experiment [1], the system named is human endometrial cancer (HEC1A) cells. Put plainly: MTT cytotoxicity assay, HEC1A. Type of experiment: cell-based. The conditions noted are these: for IC50: Homo sapiens, HEC-1-A, 48 h; for Selectivity ratio: IC50 MAD11 divided by IC50 HEC1A; for times more potent than BH10: HEC1A IC50 compared with BH10. The essentials:
(§1)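 HEC1A (5000/well) and MAD11 (2500/well) cells were seeded and held overnight at 37 °C. Test compound was reconstituted in DMSO and serially diluted in medium to final 160, 80, 40, 20, 10, 5, 2.5 and 1.25 μM, in triplicate, with matched DMSO in all wells. After 48 h, MTT was added for 3 h, formazan solubilised (4 mM HCl, 0.1% NP-40, isopropanol) and absorbance read at 590/620 nm. IC50 was taken against vehicle controls; selectivity = MAD11 IC50 / HEC1A IC50.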
A general note: Formazan colour is commonly taken as a measure of viable cells.

For experiment [2], the system named is noncancerous human endometrial stromal (MAD11) cells. The experiment is described as follows: MTT cytotoxicity assay, MAD11. Type of experiment: cell-based. The conditions noted are these: MAD11, 48 h, read-out: MAD11 IC50. The essentials: as §1
Setting [3] is: read-out: HEC1A IC50, MTT cell viability, 48 h, n = 3 biological repeats.

The IC50 is the point on the concentration scale where inhibition reaches its midpoint. Consider `O=C1C=C(NCCN2CCOCC2)C(=O)c2ccccc21` [Compound 5, 2-((2-Morpholinoethyl)amino)naphthalene-1,4-dione], for which the IC50 in experiment [1] (setting [3]) and in experiment [2] was more than 40 µM each time.
For the molecule `O=C1C=C(NCCCN2CCOCC2)C(=O)c2ccccc21` [Compound 6, 2-((3-Morpholinopropyl)amino)-[1,4]-naphthoquinone], the IC50 in experiment [1] (setting [3]) and in experiment [2] was more than 40 µM in each case.
Take `O=C1C=C(NCCCN2CCCCC2)C(=O)c2ccccc21` [Compound 7, 2-((3-(Piperidin-1-yl)propyl)amino)-[1,4]-naphthoquinone]: the IC50 is 17.2 µM in experiment [1] (setting [3]) and more than 40 µM in experiment [2]. In experiment [1], the Selectivity ratio was more than 2.32.
With `O=C1C(Br)=C(NCCN2CCOCC2)C(=O)c2ccccc21` [Compound 8, 2-Bromo-3-((2-(4-morpholinyl)ethyl)amino)-[1,4]-naphthoquinone], the IC50 in experiment [1] (setting [3]) is 9.55 µM; in experiment [2], 20.5 µM. Also, the Selectivity ratio in experiment [1] was determined as 2.15.
The corresponding values for `O=C1C(Br)=C(NCCCN2CCOCC2)C(=O)c2ccccc21` [Compound 9, 2-Bromo-3-((3-morpholinopropyl)amino)-[1,4]-naphthoquinone] are 4.16 µM, 12.1 µM and 2.90.
The matching figures for `O=C1C(Br)=C(NCCCN2CCCCC2)C(=O)c2ccccc21` [Compound 10, 2-Bromo-3-((3-(piperidin-1-yl)propyl)amino)-[1,4]-naphthoquinone]: 1.24 µM, 3.27 µM and 2.64.
As to `CC1=C(NCCN2CCOCC2)C(=O)c2ccccc2C1=O` [Compound 11, 2-Methyl-3-((2-(4-morpholinyl)ethyl)amino)-[1,4]-naphthoquinone], the IC50 in experiment [1] (setting [3]) and in experiment [2] was more than 40 µM throughout.
As for `CN(C)CCNC1=C(Cl)C(=O)c2ccccc2C1=O` [Compound 12, 2-Chloro-3-((2-(dimethylamino)ethyl)amino)-[1,4]-naphthoquinone], the IC50 in experiment [1] (setting [3]) was 1.57 µM; in experiment [2], 2.87 µM. Besides, the Selectivity ratio in experiment [1] was 1.83.
As for `O=C1C(Cl)=C(NCCN2CCCC2)C(=O)c2ccccc21` [Compound 13, 2-Chloro-3-((2-(1-pyrrolidinyl)ethyl)amino)-[1,4]-naphthoquinone], the “times more potent than BH10” value in experiment [1] is given as approximately 8 times. In addition, the results for the IC50 in experiment [1] (setting [3]) and in experiment [2] were 1.29 µM and 2.38 µM, respectively. Also, in experiment [1], the Selectivity ratio came out at 1.84.
The corresponding values for `O=C1C(Cl)=C(NCCN2CCCCCC2)C(=O)c2ccccc21` [Compound 15, 2-((2-(Azepan-1-yl)ethyl)amino)-3-chloro-[1,4]-naphthoquinone] are approximately 8 times, 1.29 µM, 2.38 µM and 1.84.
On to `O=C1C(Cl)=C(NCCCl)C(=O)c2ccccc21` [Compound 16, 2-Chloro-3-((2-chloroethyl)amino)-[1,4]-naphthoquinone], for which the IC50 in experiment [1] (read-out: HEC1A IC50) stood at 5.65 µM; in experiment [2], 12.1 µM. In experiment [1], the Selectivity ratio is recorded as 2.14.
With `O=C1C(Cl)=C(NCCN2CCN(C3=C(Cl)C(=O)c4ccccc4C3=O)CC2)C(=O)c2ccccc21` [Compound 18, 2-Chloro-3-(4-(2-((3-chloro-1,4-dioxo-1,4-dihydronaphthalen-2-yl)amino)ethyl)piperazin-1-yl)-[1,4]-naphthoquinone], in experiment [1], the “times more potent than BH10” value amounted to 3.5 times and the Selectivity ratio came out at 1.17. The IC50 in experiment [1] (setting [3]) was determined as 2.91 µM. Moreover, in experiment [2], the IC50 turned out to be 3.4 µM.
For `O=C1C(Cl)=C(NCCc2c[nH]c3ccccc23)C(=O)c2ccccc21` [Compound 19, 2-((2-(1H-Indol-3-yl)ethyl)amino)-3-chloronaphthalene-1,4-dione], the IC50 in experiment [1] (setting [3]) came out at 18.6 µM; in experiment [2], 40.3 µM. In addition, in experiment [1], the Selectivity ratio is recorded as 2.24.
